ChEMBL document CHEMBL4052623, “Synthesis and antiproteasomal activity of novel O-benzyl salicylamide-based inhibitors built from leucine and phenylalanine” (Eur J Med Chem, 2017)
Activity calls are given as the source filed them. The calls are words filed in the database; no cut-off is given here.

How the values were obtained:
[1] = biological target: T1, Proteasome Macropain subunit MB1 (Homo sapiens) (UniProt P28074); test: Inhibition of chymotrypsin like activity of 26S proteasome beta 5 subunit in human U266 cells assessed as residual activity using N-Suc-LLVY-AMC as substrate at 10 uM preincubated for 1 hr followed by substrate addition and measured after 4 hrs by fluorescence assay relative to control; assay type: cell-based
T1 sequence (whole entry): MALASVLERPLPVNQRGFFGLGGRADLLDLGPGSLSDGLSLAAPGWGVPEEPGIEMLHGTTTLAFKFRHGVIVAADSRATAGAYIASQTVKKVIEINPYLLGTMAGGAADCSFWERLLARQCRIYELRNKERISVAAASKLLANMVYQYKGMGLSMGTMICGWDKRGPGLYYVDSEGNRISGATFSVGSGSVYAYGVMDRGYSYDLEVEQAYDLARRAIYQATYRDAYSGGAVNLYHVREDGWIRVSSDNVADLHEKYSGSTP

[2] = test system: K562; test: Antiproliferative activity against human K562 cells after 72 hrs by calcein AM staining based fluorescence assay; assay type: functional; settings: K562, 72 h
In short: (§1)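 Cells treated with three-fold compound dilutions in triplicate for 72 h. Calcein AM added afterwards and live-cell fluorescence read at 485/538 nm (ex/em). GI50, the concentration lethal to 50% of tumour cells, calculated from dose-response curves.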

[3] = test system: CCRF-CEM; test: Antiproliferative activity against human CEM cells after 72 hrs by calcein AM staining based fluorescence assay; assay type: functional; in short: as §1
[4] = test system: U-266; test: Antiproliferative activity against human U266 cells after 72 hrs by calcein AM staining based fluorescence assay; assay type: functional; settings: U-266, 72 h; in short: as §1
[5] = biological target: Proteasome Macropain subunit (Homo sapiens) (UniProt P49721); test: Inhibition of trypsin like activity of 26S proteasome beta 2 subunit in human U266 cells assessed as residual activity using […] as substrate at 10 uM preincubated for 1 hr followed by substrate addition and measured after 4 hrs by fluorescence assay relative to control; assay type: cell-based
Sequence of Proteasome Macropain subunit (Homo sapiens) (P49721 whole entry): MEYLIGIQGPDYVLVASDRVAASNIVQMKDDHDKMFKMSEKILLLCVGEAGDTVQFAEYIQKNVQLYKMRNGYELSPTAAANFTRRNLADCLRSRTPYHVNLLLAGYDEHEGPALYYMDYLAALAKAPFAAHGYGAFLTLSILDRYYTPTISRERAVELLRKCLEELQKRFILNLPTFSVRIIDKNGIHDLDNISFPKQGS

[6] = biological target: T2, Proteasome component C5 (Homo sapiens) (UniProt P20618); test: Inhibition of caspase like activity of 26S proteasome beta 1 subunit in human U266 cells assessed as residual activity using […] as substrate at 10 uM preincubated for 1 hr followed by substrate addition and measured after 4 hrs by fluorescence assay relative to control; assay type: cell-based
T2 sequence (whole entry): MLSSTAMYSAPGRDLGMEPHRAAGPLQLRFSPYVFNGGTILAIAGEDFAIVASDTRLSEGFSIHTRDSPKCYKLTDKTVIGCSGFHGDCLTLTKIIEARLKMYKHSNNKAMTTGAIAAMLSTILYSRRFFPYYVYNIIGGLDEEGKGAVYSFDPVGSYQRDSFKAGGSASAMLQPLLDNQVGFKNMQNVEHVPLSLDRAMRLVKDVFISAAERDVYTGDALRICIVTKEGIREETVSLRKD

[7] = organism: Homo sapiens; test: Inhibition of proteasome in human U266 cells assessed as increase in accumulation of polyubiquitinated proteins by Western blot analysis; assay type: cell-based; settings: TDE = time-dependent effect
In short: (§2)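 Treated U266 cells harvested in Laemmli sample buffer. Proteins separated by SDS-PAGE and electroblotted to nitrocellulose. Membranes blocked, probed overnight with specific primary antibodies, then detected with peroxidase-conjugated secondary antibodies.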

[8] = biological target: T3, Proteasome Macropain subunit MB1 (Homo sapiens, UniProt P28074); test: Inhibition of chymotrypsin-like activity of 26S proteasome beta 5 subunit in human U266 cells using Suc-LLVY-aminoluciferin as substrate after 1 hr by Proteosome-Glo luminescence assay; assay type: cell-based
T3 sequence (P28074 whole entry): T1 sequence (whole entry)
In short: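 U266 multiple myeloma cells plated at 20,000 cells/well and exposed to varying compound concentrations for 1 h at 37 °C, in duplicate. 26S proteasome activity measured immediately as luciferase-coupled hydrolysis of the β5 substrate Suc-LLVY-aminoluciferin (Proteasome-Glo), read by luminescence. Activity normalised to untreated cells; IC50 derived from dose-response curves.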

[9] = organism: Homo sapiens; test: Inhibition of proteasome in human U2OS cells stably expressing GFP fused to short degron assessed as increase in GFP accumulation pre-incubated for 1 hr and measured after 9 hrs by live-cell imaging microscopy; assay type: cell-based
[10] = organism: Homo sapiens; test: Inhibition of proteasome in human U2OS cells stably expressing GFP fused to short degron assessed as increase in GFP accumulation at 200 nM […] by live-cell imaging microscopy; assay type: cell-based
[11] = test system: U2OS; test: Cytotoxicity against human U2OS cells at 6.25 uM after 16 hrs by live-cell imaging microscopic analysis; assay type: cell-based
In short: (§3)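 U2OS degron-GFP cells plated at 10,000 cells/well and treated with a range of compound concentrations. Proliferation followed by live-cell time-lapse imaging as percent confluence (occupied image area) over time, up to 72 h.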

[12] = test system: U2OS; test: Antiproliferative activity against human U2OS cells up to 1 uM after 24 hrs by live-cell imaging microscopic analysis; assay type: functional, cell-based; in short: as §3
[13] = test system: U2OS; test: Antiproliferative activity against human U2OS cells up to 1 uM after 48 hrs by live-cell imaging microscopic analysis; assay type: functional, cell-based; in short: as §3
[14] = test system: U2OS; test: Antiproliferative activity against human U2OS cells at 200 nM after 72 hrs by live-cell imaging microscopic analysis; assay type: functional, cell-based; in short: as §3
[15] = organism: Homo sapiens; test: Inhibition of proteasome in human U266 cells assessed as increase in accumulation of polyubiquitinated proteins at 250 nM by Western blot analysis; assay type: cell-based; settings: TDE = time-dependent effect; in short: as §2
[16] = organism: Homo sapiens; test: Inhibition of proteasome in human U266 cells assessed as increase in p27KIP level up to 24 hrs by Western blot method; assay type: cell-based; in short: as §2
[17] = test system: U-266; test: Induction of apoptosis in human U266 cells assessed as increase in caspase-3/7 activity using Ac-DEVD-AMC as substrate at 250 nM by fluorescence assay; assay type: functional, cell-based; settings: TDE = time-dependent effect
In short: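 Homogenates clarified at 10,000 × g for 30 min at 4 °C and protein-equalised. Lysates incubated with 100 µM Ac-DEVD-AMC in pH 7.3 PIPES/EGTA/MgCl2/DTT buffer. Fluorescence read at 355/460 nm and normalised to untreated control.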

[18] = test system: U-266; test: Induction of apoptosis in human U266 cells assessed as PARP1 cleavage at 250 nM after 16 to 24 hrs by Western blot method; assay type: functional, cell-based; in short: as §2
[19] = test system: U-266; test: Induction of apoptosis in human U266 cells assessed as caspase-7 cleavage at 250 nM after 16 to 24 hrs by Western blot method; assay type: functional, cell-based; in short: as §2
[20] = test system: U-266; test: Induction of apoptosis in human U266 cells assessed as downregulation of Mcl-1 level at 250 nM after 16 to 24 hrs by Western blot method; assay type: functional, cell-based; in short: as §2
[21] = test system: U-266; test: Effect on beta-actin protein levels in human U266 cells at 250 nM after 2 to 24 hrs by Western blot analysis; assay type: ADME, cell-based; settings: u-266, 0.25 µM; in short: as §2
[22] = test system: U-266; test: Effect on alpha-tubulin protein levels in human U266 cells at 250 nM after 2 to 24 hrs by Western blot analysis; assay type: ADME, cell-based; settings: u-266, 0.25 µM; in short: as §2

Compound | Activity [1] [%] | GI50 [2] [µM] | GI50 [3] [µM] | Activity [5] [%] | Activity [6] [%] | IC50 [8] [µM] | GI50 [4] [µM] | inhibition [9] | other results
CC(C)C[C@H](NC(=O)[C@H](Cc1ccccc1)NC(=O)c1cnccn1)B(O)O [BORTEZOMIB] | 1.5 | 0.007 | 0.001 | 86.1 | 0 | – | 0.001 | – | inhibition [7]: Tde
CC(C)C[C@H](NC(=O)c1cc(Cl)ccc1OCc1ccccc1)C(=O)N[C@@H](Cc1ccccc1)C(=O)N[C@H](C=O)Cc1ccccc1 | 25.8 | 1.45 | 0.44 | 47.2 | > 100 | 0.11 | 0.4 | Dose-dependent effect | –
CC(C)C[C@H](NC(=O)c1cc(Cl)ccc1OCc1ccccc1)C(=O)N[C@@H](Cc1ccccc1)C(=O)NC(C=O)Cc1ccccc1 (stereo not given in full) | 29.1 | 1.28 | 0.4 | 62.3 | > 100 | 0.168 | 0.46 | Dose-dependent effect | –
CC(C)C[C@@H](C=O)NC(=O)c1cc(Cl)ccc1OCc1ccccc1 | 68.8 | 23.6 | 24.3 | 57.5 | 68.2 | > 1 | 55.8 | – | –
CC(C)C[C@@H](C=O)NC(=O)[C@H](CC(C)C)NC(=O)[C@H](CC(C)C)NC(=O)c1cc(Cl)ccc1OCc1ccccc1 | 11.8 | 0.76 | 0.41 | 54.2 | 34.6 | 0.057 | 0.2 | – | –
CC(C)C[C@H](NC(=O)c1cc(Cl)ccc1O)C(=O)N[C@@H](Cc1ccccc1)C(=O)N[C@H](C=O)Cc1ccccc1 | 71.7 | 6.9 | 2.3 | 84.2 | 73.5 | 0.74 | 2.23 | Dose-dependent effect | –
CC(C)CC(C=O)NC(=O)[C@H](CC(C)C)NC(=O)[C@H](CC(C)C)NC(=O)c1cc(Cl)ccc1OCc1ccccc1 (stereo not given in full) | 10.4 | 0.61 | 0.49 | 64.2 | 39.2 | 0.099 | 0.29 | Dose-dependent effect | –
CC(C)C[C@@H](C=O)NC(=O)[C@H](Cc1ccccc1)NC(=O)[C@H](CC(C)C)NC(=O)c1cc(Cl)ccc1O | 27.9 | 2.1 | 0.78 | 72.6 | 28.9 | 0.237 | 0.67 | Dose-dependent effect | –

Second part, led by results:

Activity [1] [%] | GI50 [2] [µM] | GI50 [3] [µM] | Activity [5] [%] | Activity [6] [%] | IC50 [8] [µM] | Compound | GI50 [4] [µM] | inhibition [9] | other results
10.6 | 1.04 | 0.43 | 42.5 | 40.2 | 0.067 | CC(C)C[C@@H](C=O)NC(=O)[C@H](Cc1ccccc1)NC(=O)[C@H](CC(C)C)NC(=O)c1cc(Cl)ccc1OCc1ccccc1 | 0.17 | Dose-dependent effect | –
13.4 | 0.57 | 0.28 | 81.8 | 74.6 | 0.09 | CC(C)CC(C=O)NC(=O)[C@H](Cc1ccccc1)NC(=O)[C@H](CC(C)C)NC(=O)c1cc(Cl)ccc1OCc1ccccc1 (stereo not given in full) | 0.15 | Dose-dependent effect | inhibition [10]: Active; Activity [11]: Toxic; Activity [12]: inactive; Activity [13]: Active; Activity [14]: inactive; inhibition [15]: Tde; inhibition [16]: Dose-dependent effect; Activity [17]: Tde; Activity [18]: Active; Activity [19]: Active; Activity [20]: Active; Activity [21]: Non-Toxic; Activity [22]: Non-Toxic
27.9 | 1.05 | 0.79 | 48.4 | 66.2 | 0.197 | CC(C)C[C@H](NC(=O)c1cc(Cl)ccc1OCc1ccccc1)C(=O)N[C@@H](CC(C)C)C(=O)NC(C=O)Cc1ccccc1 (stereo not given in full) | 0.54 | Dose-dependent effect | –
20.7 | 0.73 | 0.4 | > 100 | 19.7 | 0.075 | CC(C)C[C@H](NC(=O)c1cc(Cl)ccc1OCc1ccccc1)C(=O)N[C@@H](Cc1ccccc1)C(=O)N[C@@H](C=O)CC(C)C | 0.21 | – | –
